Source: PubChem BioAssay (Broad Institute)
A selection follows.
PGC1a acetyl up: compounds raising PGC1a acetylation signal, primary screen, PGC1a modulator project, cell-based, U2OS, AlphaScreen, signal-increasing mode; hit rate 0.21% among 350,000; activation, % at 15.6 µM; overnight; AID 651723, 2012;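 active = every replicate reaching activation of at least 50%, whatever the mean replicate activation; inconclusive = replicates that disagree or another doubt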;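 note: hits raise the AlphaScreen acetylation signal above neutral controls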
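System: flag-PGC1a/GCN5 U2OS cells / Input: 7000 cells/well / Compound: single test concentration per compound / Incubation: overnight compound treatment, 37 °C / Technique: AlphaScreen on lysates with anti-acetyl-lysine antibody, acceptor and donor beads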
G6PC hep suppr: suppressors of forskolin-stimulated G6PC mRNA, dose response, PGC-1a acetylation activator project, cell-based, hepatocytes, RT-qPCR, cherry-picked samples; primary mouse hepatocytes; G6PC suppression (normalized activity, % of positive control; higher = more suppression), % at 26 µM; 240 tested, under 10 active; AID 743463, 2014; shares compounds with PGC1a acetyl up;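 active = dose curves showing G6PC suppression whose half-maximal dose is at most twice the top valid dose; inconclusive = flat curves with moderate negative activity, or unreliable fits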;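 note: G6PC expression relative to GAPDH housekeeping gene as delta delta Ct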
Hep PCK1 suppr: suppression of PCK1 mRNA in primary hepatocytes, dose response, PGC-1a acetylation activator project, cell-based, primary mouse hepatocytes, RT-qPCR, cherry-pick; 230 tested, under 10 active; AID 743465, 2014; forskolin-stimulated; shares compounds with PGC1a acetyl up; PCK1 expression decrease, unspecified at 26 µM;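 active = compounds lowering PCK1 expression whose fitted half-maximal concentration is at most twice the top tested dose; inconclusive = flat fit with moderate opposite-direction effect, or poor fit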;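 note: higher delta delta Ct means lower PCK1 expression so positive values indicate hits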
PGC1a hep suppr: suppression of PGC-1a mRNA in primary hepatocytes, dose response, PGC-1a acetylation activator project, cell-based, primary mouse hepatocytes, RT-qPCR, cherry-pick; PGC-1a mRNA qPCR, forskolin; top dose 26 µM; max activity (PGC-1a expression decrease), %; shares compounds with PGC1a acetyl up; 240 tested, under 10 active;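 active = compound lowering PGC-1a expression with fitted half-maximal concentration at most twice its top tested dose; inconclusive = flat curve with moderate opposite-direction effect, or poor fit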
Of the large screens only hits and unclear results are named; the others gave an inactive call (follow-up assays come after a bar, where shown).

CN(Cc1c(F)cccc1Cl)c1nnnn1-c1ccccc1	none
O=C(Nc1ccc(OCC(=O)N2CCC(Cc3ccccc3)CC2)cc1)c1ccco1	PGC1a acetyl up 67 | Hep PCK1 suppr inactive | PGC1a hep suppr inactive
N#Cc1c(N)c(C(=O)c2ccccc2)n2ccccc12	none
COc1ccc(OCCCC(=O)OCC(=O)Nc2c(C)nn(-c3ccccc3)c2C)cc1	none
COc1ccc2c(c1)C(C)=CC(C)(C)N2S(=O)(=O)c1ccc(Br)cc1	PGC1a acetyl up 83.0 | Hep PCK1 suppr inactive | PGC1a hep suppr inactive
OC(c1cc(-c2ccc(Cl)cc2)nc2ccccc12)C1CCCCN1 (centres undefined)	PGC1a acetyl up inconclusive | G6PC hep suppr inactive | Hep PCK1 suppr inactive | PGC1a hep suppr inactive
CCOc1ccccc1C(=O)NCCCCCC(=O)O	none
CC(=O)N(c1ccccc1)c1nnc(-c2cnc(C)cn2)s1	none
CC(=O)Nc1ccc(C(=O)OC2CCOC2=O)cc1 (centres undefined)	none
Cn1ncc(C(=O)Nc2ccc(Cl)cc2)c1C(F)(F)F	none
O=C(c1ccc([N+](=O)[O-])s1)N1CCc2ccccc2C1	none
CN(C)c1nc(SCCOC(=O)COc2ccc(Cl)cc2Cl)nc(N(C)C)n1	none
O=C(Cc1ccccn1)NCC[C@@H]1CC[C@@H](NC(=O)Nc2ccc(C(F)(F)F)cc2)[C@@H](CO)O1	none
CC(Oc1ccc(Cl)cc1Cl)c1nc(-c2ccc(NC(=O)c3cccnc3)cc2)no1 (centres undefined)	PGC1a acetyl up 88 | G6PC hep suppr inactive | Hep PCK1 suppr inactive | PGC1a hep suppr inconclusive
C[C@@H]1CN([C@@H](C)CO)C(=O)c2c(c3ccccc3n2C)-c2ccccc2CO[C@@H]1CN(C)C(=O)c1ccc(F)cc1	PGC1a acetyl up 117 | G6PC hep suppr inactive | Hep PCK1 suppr inactive | PGC1a hep suppr inactive
CCOC(=O)N1CCC(N(CCN(C)C)C(=S)Nc2cccc(OC)c2)CC1	none
Cc1nc2ncnn2c(C)c1CCC(=O)N1CCN(c2ccccn2)CC1	none
O=C(CN1CCC(n2cnc3cccnc32)CC1)NCc1cccs1	none (no result: PGC1a acetyl up) | G6PC hep suppr inactive | Hep PCK1 suppr inactive | PGC1a hep suppr inactive
CCNC(=O)NC(=O)COc1ccccc1C#N	none
CO[C@H]1CN(C)C(=O)c2cc(NS(C)(=O)=O)ccc2OC[C@H](C)N(C(=O)NC(C)C)C[C@@H]1C	none
C[C@@H]1CN([C@H](C)CO)C(=O)c2cccc(NC(=O)c3nc4ccccc4s3)c2O[C@@H]1CN(C)CC1CCCCC1	none
O=S(=O)(c1ccc(N2CCC(c3ccc(Cl)cc3)=N2)cc1)N(CCO)CCO	none
O=C(Cn1c(CN2CCCCC2)nc2ccccc2c1=O)Nc1ccccc1	none | G6PC hep suppr inactive | Hep PCK1 suppr inactive | PGC1a hep suppr inactive
COC(=O)Cn1ccc(-c2ccc(Cl)cc2)c(C#N)c1=O	none
CCC(C)(C)n1nnnc1C(c1cccnc1)N1CCCC(C)C1 (centres undefined)	none
CCO[C@H]1OC(C(=O)N2CCCCCCC2)=C[C@@H](C2CCCCC2)[C@@H]1CCCO	PGC1a acetyl up 83.5 | G6PC hep suppr inactive | Hep PCK1 suppr inactive | PGC1a hep suppr inactive
CCCCCCNC(=O)O[C@@]12CN(S(=O)(=O)c3ccc(C)cc3)C[C@]1(O)Cn1c(=O)n(CCCCCC)c(=O)n1C2	none
Cc1cc(C)n(-c2ccc(Cl)c(C(=O)OCC(N)=O)n2)n1	none
O=c1[nH]c(=O)c2[nH]c(=S)[nH]c2[nH]1	none
C=CS(=O)(=O)N(Cc1ccccc1Br)[C@H](CO)Cc1ccccc1	none
CO[C@@H](C(=O)N(C)C[C@H]1OCc2ccccc2-c2c(n(C)c3ccccc23)C(=O)N([C@H](C)CO)C[C@H]1C)c1ccccc1	PGC1a acetyl up 72 | G6PC hep suppr inactive | Hep PCK1 suppr inactive | PGC1a hep suppr inactive
Cc1noc(C)c1NC(=O)N(C)C[C@@H]1OCCCC[C@@H](C)Oc2ccc(N(C)C)cc2C(=O)N([C@@H](C)CO)C[C@H]1C	none
CCOCCn1c(CN(Cc2ccccc2)Cc2ccccc2)nc2c1c(=O)n(C)c(=O)n2C	PGC1a acetyl up 56 | Hep PCK1 suppr inactive | PGC1a hep suppr inactive
CC(C)Cn1cnc2c(N)nc3ccccc3c21	none
CC(c1ccccc1)N1CCN(C(=O)CCl)CC1 (centres undefined)	none
Cc1cccc(CS(=O)(=O)c2nnc([C@H](Cc3ccccc3)NC(=O)OC(C)(C)C)o2)c1	none
CCOc1cc(/C=C2\CN(C)C/C(=C\c3ccc(O)c(OCC)c3)C2=O)ccc1O	none
CN(C)C(=O)C[C@H]1CC[C@H](NC(=O)C2CCC2)[C@@H](CO)O1	none
C[C@@H]1CN([C@@H](C)CO)C(=O)c2c(c3ccccc3n2C)-c2ccccc2CO[C@@H]1CN(C)C(=O)Nc1ccc2c(c1)OCO2	PGC1a acetyl up 81 | G6PC hep suppr inactive | Hep PCK1 suppr inactive | PGC1a hep suppr inactive
O=C(c1cccs1)N1CCN(c2nnc(-c3ccccc3)c3ccccc23)CC1	PGC1a acetyl up 69.4 | G6PC hep suppr inactive | Hep PCK1 suppr inactive | PGC1a hep suppr inactive
OC[C@@H]1CN(Cc2ccccc2)C[C@H](n2cnc3c(NCc4ccco4)ncnc32)O1	none
O=C(Nc1nc2c(s1)CN(Cc1ccccc1)CC2)c1c(F)cccc1F	none
O=c1[nH]nc(-c2ccc(NCCCO)c([N+](=O)[O-])c2)c2ccccc12	none
O=C(NCCCN1CCOCC1)c1ccccc1N1C(=O)[C@@H]2Cc3c([nH]c4ccccc34)C(c3ccccc3)N2C1=O (some centres undefined)	PGC1a acetyl up 320 | G6PC hep suppr inactive | Hep PCK1 suppr inactive | PGC1a hep suppr inactive
COc1ccc(NC(=O)N(C)C[C@H]2OCc3ccccc3-c3c(n(C)c4ccccc34)C(=O)N([C@@H](C)CO)C[C@H]2C)c(OC)c1	PGC1a acetyl up 85 | G6PC hep suppr inactive | Hep PCK1 suppr inactive | PGC1a hep suppr inactive
C[C@@H]1CN([C@@H](C)CO)C(=O)CCCn2nncc2CO[C@H]1CN(C)S(=O)(=O)c1ccc(Cl)cc1	none
O=C(CN1CCC(n2nnc3ccccc32)CC1)NCc1cccs1	PGC1a acetyl up 191.8 | G6PC hep suppr inactive | Hep PCK1 suppr inactive | PGC1a hep suppr inactive
COc1ccc(OC)c(N(CC(=O)Nc2ccccc2)S(C)(=O)=O)c1	none
O=C(Nc1cnc2ccccc2c1)c1cccnc1	PGC1a acetyl up 267 | Hep PCK1 suppr inactive | PGC1a hep suppr inactive
Cc1ccccc1Cn1nc(C)c(NC(=O)c2cc(-c3cccs3)on2)c1C	none
